Source: publication PMC2583325 (Insect biochemistry and molecular biology, 2008)

Experiments:
AM-33 = target: T1, AM-33 (Argas monolakensis, UniProt Q09JW0); assay: isothermal titration calorimetry; format: binding
T1 sequence (Q09JW0 19-179): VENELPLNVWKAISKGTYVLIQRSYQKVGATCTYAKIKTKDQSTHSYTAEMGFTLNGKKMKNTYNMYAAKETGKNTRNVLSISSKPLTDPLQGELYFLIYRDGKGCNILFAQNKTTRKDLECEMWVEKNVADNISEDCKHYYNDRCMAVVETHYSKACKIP
Outline: (§1)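 Recombinantly expressed tick salivary lipocalin, checked for quality, in isothermal titration calorimetry on a VP-ITC instrument. Protein at 2 µM titrated against 20 µM lipid-derived ligand (fatty acid, leukotrienes, thromboxane analogues, prostaglandin, PAF) unless otherwise indicated. Stoichiometry (N), KD, ΔH and TΔS fitted per titration; S.E.M. is deviation of the data from the fit.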

TSGP4 = target: T2, TSGP4 (Ornithodoros kalahariensis, UniProt Q8I9T9); assay: isothermal titration calorimetry; format: binding
T2 sequence (Q8I9T9 21-176): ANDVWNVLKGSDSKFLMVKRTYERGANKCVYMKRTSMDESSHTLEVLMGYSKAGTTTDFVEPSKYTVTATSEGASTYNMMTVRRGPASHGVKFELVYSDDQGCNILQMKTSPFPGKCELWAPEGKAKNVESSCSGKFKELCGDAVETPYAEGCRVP
Outline: as §1

Row | Compound | Kd (AM-33) | Kd (TSGP4)
1 | CCCCC/C=C\C/C=C\C/C=C\C/C=C\CCCC(=O)O [Arachidonic acid] | 613 ± 198 nM | 155 ± 43 nM
2 | CCCCC/C=C\C[C@@H](O)/C=C/C=C/C=C\[C@@H](O)CCCC(=O)O [LTB4] | 587 ± 286 nM | 1000 ± 476 nM
3 | CCCCC/C=C\C\C=C/C=C/C=C/[C@@H](SC[C@H](NC(=O)CC[C@H](N)C(=O)O)C(=O)NCC(=O)O)[C@@H](O)CCCC(=O)O [LTC4] | 2.2 ± 0.4 nM | ≤ 2 nM
4 | CCCCC/C=C\C\C=C/C=C/C=C/[C@@H](SC[C@H](N)C(=O)NCC(=O)O)[C@@H](O)CCCC(=O)O [LTD4] | ≤ 2 nM | ≤ 2 nM
5 | CCCCC/C=C\C\C=C/C=C/C=C/[C@@H](SC[C@H](N)C(=O)O)[C@@H](O)CCCC(=O)O [LTE4] | 68 ± 6.6 nM | 10.8 ± 2 nM
